Each structure is given as a SMILES string.

Assay [1] has as its system Mus musculus. Put plainly: Antidepressant activity in mouse assessed as immobility time at 1 mg/kg, ip by forced swimming test. The settings on record: route intraperitoneal. The class given is functional.
Assay [2] has as its target T1, 5-hydroxytryptamine receptor 3A (Cavia porcellus, UniProt O70212).
T1 sequence (O70212 whole entry): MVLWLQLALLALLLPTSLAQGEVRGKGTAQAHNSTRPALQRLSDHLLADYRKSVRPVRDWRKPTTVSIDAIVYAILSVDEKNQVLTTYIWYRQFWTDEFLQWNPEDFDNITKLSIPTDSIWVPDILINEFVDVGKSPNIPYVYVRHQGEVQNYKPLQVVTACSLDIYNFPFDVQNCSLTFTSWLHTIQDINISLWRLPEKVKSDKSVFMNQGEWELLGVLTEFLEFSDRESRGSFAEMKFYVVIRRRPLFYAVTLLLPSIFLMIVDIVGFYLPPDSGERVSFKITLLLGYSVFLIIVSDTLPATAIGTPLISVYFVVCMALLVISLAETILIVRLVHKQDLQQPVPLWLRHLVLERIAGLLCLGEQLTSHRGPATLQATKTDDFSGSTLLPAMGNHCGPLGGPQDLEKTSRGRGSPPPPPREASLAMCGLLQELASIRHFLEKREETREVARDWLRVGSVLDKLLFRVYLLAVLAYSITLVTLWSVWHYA
Put plainly: Antagonist activity at 5-HT3 receptor in guinea pig ileum muscle. In kind it is functional, tissue-based. The settings on record: read-out: pA2 (converted). The method, boiled down: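 Longitudinal muscle myenteric plexus preparation from ileum of male Dunkin Hartley guinea pigs (350-400 g); antagonism measured against the 5-HT3 agonist 2-methyl-5-HT and expressed as pA2 by literature methods; mean of two separate experiments.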

Assay [3] relates to Mus musculus. Put plainly: Antipsychotic activity in Swiss Albino mouse assessed as spontaneous locomotor score at 1 mg/kg, ip measured for 10 mins by actophotometer. The class given is functional. The settings on record: route intraperitoneal. The method, boiled down:
(§1)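 Swiss Albino mice (23 ± 2 g) given compound intraperitoneally in 10% PEG-400 in water; spontaneous locomotor activity counted in an actophotometer over 10 min as locomotor score; n = 8 per group, mean; one-way ANOVA with Dunnett's test versus vehicle-treated group.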

For assay [4], the system named is Mus musculus. As to the kind of experiment: Antipsychotic activity in Swiss Albino mouse assessed as spontaneous locomotor score at 2 mg/kg, ip measured for 10 mins by actophotometer. In kind it is functional. The settings on record: route intraperitoneal. The essentials:
as §1

In assay [5] the test system is Mus musculus. Put plainly: Antidepressant activity in Swiss Albino mouse assessed as immobility time at 2 mg/kg, ip by forced swimming test. The settings on record: route intraperitoneal. The class given is functional.
The test system of assay [6] is Mus musculus. As to the kind of experiment: Antidepressant activity in Swiss Albino mouse assessed as immobility time at 0.5 mg/kg, ip by forced swimming test (reference value: 165.6 +/- 03.2 sec). In kind it is functional. The settings on record: route intraperitoneal.
In assay [7] the test system is Mus musculus. As to the kind of experiment: Antipsychotic activity in Swiss Albino mouse assessed as spontaneous locomotor score at 0.5 mg/kg, ip measured for 10 mins by actophotometer. To be noted: route intraperitoneal. In kind it is functional. The essentials:
as §1

With `CCOc1nc2ccccc2nc1C(=O)Nc1cccnc1`, in the assay with Mus musculus [1], the Time came to 144 s. In assay [2], the Kb was 15800 nM. Also, the Activity with Mus musculus [3] was 365 score.

In the case of `CCOc1nc2ccccc2nc1C(=O)N1CCN(c2cccc(C(F)(F)F)c2)CC1`, the Time with Mus musculus [1] is recorded as 148 s. Moreover, in assay [2], the Kb is 7940 nM. In addition, in the assay with Mus musculus [3], the Activity turned out to be 356 score.

As for `Cc1nccn1CC1CCc2c(c3ccccc3n2C)C1=O` (stereo not drawn) [ONDANSETRON], the figures for the Time in the assay with Mus musculus [1], with Mus musculus [5] and with Mus musculus [6] were 100.4 s, 95.1 s and 130.2 s, respectively. Moreover, the Activity in the assay on Mus musculus [4] is 400 score; in the assay on Mus musculus [3], 388 score; in the assay with Mus musculus [7] it was 368 score.

Regarding `CCOc1nc2ccccc2nc1C(=O)NCCN(C)C`, the Time in the assay on Mus musculus [1] was found to be 117.7 s; in the assay with Mus musculus [5], 96 s; in the assay on Mus musculus [6], 133.6 s. Further, the figures for the Activity with Mus musculus [4], with Mus musculus [3] and in the assay with Mus musculus [7] were 343 score, 349 score and 345 score, respectively. Moreover, the Kb in assay [2] was 126 nM.

Consider `CCOc1nc2ccccc2nc1C(=O)N1CCN(C)CC1`, for which the Time with Mus musculus [1] was 94 s; with Mus musculus [5] it was 130 s; with Mus musculus [6], 125 s. Also, the figures for the Activity in the assay on Mus musculus [4], with Mus musculus [3] and with Mus musculus [7] were 356 score, 350 score and 353 score, respectively. Moreover, in assay [2], the Kb is 20 nM.

For the molecule `CCOc1nc2ccccc2nc1C(=O)NCCc1c[nH]c2ccccc12`, the Time with Mus musculus [1] is given as 104 s; in the assay on Mus musculus [5] it was 79.3 s; in the assay with Mus musculus [6] it was 150.3 s. In addition, the Activity in the assay on Mus musculus [4] came to 355 score; with Mus musculus [3] it was 350 score; with Mus musculus [7] it was 366 score. Also, in assay [2], the Kb is 63.1 nM.

On to `CCOc1nc2ccccc2nc1C(=O)N1CCN(Cc2ccccc2)CC1`, for which the Time in the assay on Mus musculus [1] was determined as 160 s. Further, the Kb in assay [2] was 25100 nM. Also, in the assay with Mus musculus [3], the Activity was determined as 366 score.

In the case of `CCOc1nc2ccccc2nc1C(=O)N1CCN(c2ccc(Cl)cc2)CC1`, in the assay on Mus musculus [1], the Time was found to be 146.6 s. Besides, the Kb in assay [2] is 1000 nM. The Activity in the assay with Mus musculus [3] was 364 score.

As for `CCOc1nc2ccccc2nc1C(=O)N1CCN(c2ccccc2)CC1`, in the assay with Mus musculus [1], the Time was 134 s. Further, the Kb in assay [2] is 10000 nM. Moreover, the Activity in the assay with Mus musculus [3] amounted to 382 score.

On to `CCOc1nc2ccccc2nc1C(=O)NCCN(CC)CC`, for which, in the assay with Mus musculus [1], the Time came out at 162 s. In assay [2], the Kb was 20000 nM. Moreover, in the assay on Mus musculus [3], the Activity turned out to be 362 score.

For the molecule `CCOc1nc2ccccc2nc1C(=O)N1CCN(c2ccccc2OC)CC1`, the Time in the assay on Mus musculus [1] stood at 113.3 s; in the assay on Mus musculus [5], 122 s; in the assay with Mus musculus [6], 115.3 s. The figures for the Activity in the assay on Mus musculus [4], with Mus musculus [3] and in the assay on Mus musculus [7] were 366 score, 360 score and 351 score, respectively. Further, the Kb in assay [2] was 100 nM.

Consider `C=CCN1CCN(C(=O)c2nc3ccccc3nc2OCC)CC1`, for which the Time with Mus musculus [1] was found to be 127 s; with Mus musculus [5] it was 118 s; in the assay on Mus musculus [6], 152 s. In addition, the Activity was 352 score with Mus musculus [4], 360 score with Mus musculus [3] and 345 score with Mus musculus [7]. Further, in assay [2], the Kb was 158 nM.

On to `CCOc1nc2ccccc2nc1C(=O)Nc1ccc(N(CC)CC)cc1`, for which the Time with Mus musculus [1] was 145 s. The Kb in assay [2] is 10000 nM. Further, in the assay on Mus musculus [3], the Activity turned out to be 374 score.

With `CCOc1nc2ccccc2nc1C(=O)N1CCN(CC)CC1`, the Time with Mus musculus [1] is listed as 98 s; in the assay on Mus musculus [5], 128 s; in the assay with Mus musculus [6] it was 159.3 s. Besides, the results for the Activity with Mus musculus [4], with Mus musculus [3] and with Mus musculus [7] were 352 score, 360 score and 349 score, respectively. In assay [2], the Kb was 31.6 nM.

Consider `CCOc1nc2ccccc2nc1C(=O)N1CCN(c2ccc(OC)cc2)CC1`, for which the Time is 114.6 s in the assay with Mus musculus [1], 121.6 s in the assay with Mus musculus [5] and 159 s with Mus musculus [6]. The Activity turned out to be 361 score with Mus musculus [4], 356 score in the assay with Mus musculus [3] and 352 score in the assay with Mus musculus [7]. Also, the Kb in assay [2] is 158 nM.

With `CCOc1nc2ccccc2nc1C(=O)N1CCN(c2cccc(Cl)c2)CC1`, the figures for the Time in the assay with Mus musculus [1], in the assay with Mus musculus [5] and in the assay with Mus musculus [6] were 110.6 s, 76.6 s and 83.6 s, respectively. In addition, the Activity came out at 358 score with Mus musculus [4], 352 score in the assay with Mus musculus [3] and 361 score with Mus musculus [7]. Also, the Kb in assay [2] was 251 nM.

The values are drawn from ChEMBL document CHEMBL1667839, “Discovery of new anti-depressants from structurally novel 5-HT3 receptor antagonists: design, synthesis and pharmacological evaluation of 3-ethoxyquinoxalin-2-carboxamides” (Bioorg Med Chem Lett, 2011).
